The structures appear in SMILES notation.

Series [1] deals with T1, Kallikrein-5 (Homo sapiens, UniProt Q9Y337).
T1 sequence (Q9Y337 whole entry): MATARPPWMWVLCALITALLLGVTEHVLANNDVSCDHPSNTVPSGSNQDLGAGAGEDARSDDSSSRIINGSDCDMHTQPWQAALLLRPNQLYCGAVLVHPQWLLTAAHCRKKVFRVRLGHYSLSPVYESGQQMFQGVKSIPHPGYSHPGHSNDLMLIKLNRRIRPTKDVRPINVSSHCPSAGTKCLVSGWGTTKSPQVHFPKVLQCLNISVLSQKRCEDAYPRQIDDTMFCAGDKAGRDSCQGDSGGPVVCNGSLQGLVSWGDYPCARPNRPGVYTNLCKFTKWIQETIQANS
The series can be described thus: Inhibition of human recombinant 6His-Q-FLAG-tagged KLK5 expressed in baculovirus infected Sf9 insect cells using (Tos-Gly-Pro-Arg)2[R110].2TFA as substrate measured at 30 secs interval for 5 mins by FLINT assay. An outline of the steps:
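Standard KLK5 assay format. Its theoretical tight-binding limit corresponds to pIC50 8.4.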

Series [2] concerns the target T2, Kallikrein-1 (Homo sapiens, UniProt P06870). The series can be described thus: Inhibition of human recombinant N-terminal His-tagged and enterokinase cleavage site-fused KLK1 (19 to 262 residues) expressed in baculovirus infected Sf9 insect cells using R110 labelled GSK3162232A as substrate measured at 30 secs interval for 5 mins by FLINT assay.
A short description of series [3]: Dissociation constant, borocycle pKa of the compound. In kind it is physicochemical.
The target of series [4] is T2, Kallikrein-1. Put plainly: Inhibition of human recombinant N-terminal His-tagged and enterokinase cleavage site-fused KLK1 (19 to 262 residues) expressed in baculovirus infected Sf9 insect cells at 10 uM using R110 labelled GSK3162232A as substrate measured at 30 secs interval for 5 mins by FLINT assay relative to control.
The next series addresses Coagulation factor X (Homo sapiens, UniProt P00742). Put plainly: Inhibition of recombinant human C-terminal 10-His-tagged factor Xa (L24 to K488 residues) expressed in baculovirus infected Sf21 insect cells using Mca-RPKPVE-Nval-WRK(Dnp)-NH2 as substrate incubated for 40 mins by FLINT assay.
The target of the next series is Plasma kallikrein (Homo sapiens, UniProt P03952). The series can be described thus: Inhibition of human C-terminal 6-His-tagged KLKB1 (G20-A638 residues) expressed in mouse NS0 cells using PFR-AMC as substrate incubated for 40 mins by FLINT assay.
A further series deals with Kallikrein-7 (Homo sapiens, UniProt P49862). Put plainly: Inhibition of recombinant human C-terminal 10-His-tagged KLK7 (Glu23 to His252 residues) expressed in mouse NS0 cells using 5-FAM-E-A-L-Y-L-V-S-G-C(5-TAMRA) as substrate incubated for 40 mins by FLINT assay.
The target of another series is T3, Kallikrein-8 (Homo sapiens, UniProt O60259).
T3 sequence (O60259 whole entry): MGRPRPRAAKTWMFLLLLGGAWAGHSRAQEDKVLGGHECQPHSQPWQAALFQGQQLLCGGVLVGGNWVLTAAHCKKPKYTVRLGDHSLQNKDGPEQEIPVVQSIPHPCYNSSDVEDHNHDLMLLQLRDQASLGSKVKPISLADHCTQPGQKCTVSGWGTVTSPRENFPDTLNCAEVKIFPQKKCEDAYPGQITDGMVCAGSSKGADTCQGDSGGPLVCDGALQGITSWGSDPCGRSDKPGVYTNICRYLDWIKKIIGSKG
Put plainly: Inhibition of recombinant human C-terminal 10-His-tagged KLK8 (Gln29 to Gly260 residues) expressed in mouse NS0 cells using BOC-VPR-AMC as substrate incubated for 40 mins by FLINT assay.

For another series, the target named is T4, Kallikrein-14 (Homo sapiens, UniProt Q9P0G3).
T4 sequence (Q9P0G3 whole entry): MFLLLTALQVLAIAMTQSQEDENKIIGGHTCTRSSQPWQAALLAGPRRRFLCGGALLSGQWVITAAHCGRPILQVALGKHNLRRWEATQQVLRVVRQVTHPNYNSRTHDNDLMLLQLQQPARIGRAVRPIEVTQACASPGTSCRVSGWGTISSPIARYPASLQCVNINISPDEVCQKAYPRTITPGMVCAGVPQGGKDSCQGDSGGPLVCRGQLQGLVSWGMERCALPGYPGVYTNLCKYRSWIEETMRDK
Put plainly: Inhibition of recombinant human C-terminal 10-His-tagged KLK14 (Q19 to M248 residues) expressed in mouse NS0 cells using BOC-VPR-AMC as substrate incubated for 40 mins by FLINT assay.

Series [5] deals with T5, Suppressor of tumorigenicity 14 protein (Homo sapiens, UniProt Q9Y5Y6).
T5 sequence (Q9Y5Y6 whole entry): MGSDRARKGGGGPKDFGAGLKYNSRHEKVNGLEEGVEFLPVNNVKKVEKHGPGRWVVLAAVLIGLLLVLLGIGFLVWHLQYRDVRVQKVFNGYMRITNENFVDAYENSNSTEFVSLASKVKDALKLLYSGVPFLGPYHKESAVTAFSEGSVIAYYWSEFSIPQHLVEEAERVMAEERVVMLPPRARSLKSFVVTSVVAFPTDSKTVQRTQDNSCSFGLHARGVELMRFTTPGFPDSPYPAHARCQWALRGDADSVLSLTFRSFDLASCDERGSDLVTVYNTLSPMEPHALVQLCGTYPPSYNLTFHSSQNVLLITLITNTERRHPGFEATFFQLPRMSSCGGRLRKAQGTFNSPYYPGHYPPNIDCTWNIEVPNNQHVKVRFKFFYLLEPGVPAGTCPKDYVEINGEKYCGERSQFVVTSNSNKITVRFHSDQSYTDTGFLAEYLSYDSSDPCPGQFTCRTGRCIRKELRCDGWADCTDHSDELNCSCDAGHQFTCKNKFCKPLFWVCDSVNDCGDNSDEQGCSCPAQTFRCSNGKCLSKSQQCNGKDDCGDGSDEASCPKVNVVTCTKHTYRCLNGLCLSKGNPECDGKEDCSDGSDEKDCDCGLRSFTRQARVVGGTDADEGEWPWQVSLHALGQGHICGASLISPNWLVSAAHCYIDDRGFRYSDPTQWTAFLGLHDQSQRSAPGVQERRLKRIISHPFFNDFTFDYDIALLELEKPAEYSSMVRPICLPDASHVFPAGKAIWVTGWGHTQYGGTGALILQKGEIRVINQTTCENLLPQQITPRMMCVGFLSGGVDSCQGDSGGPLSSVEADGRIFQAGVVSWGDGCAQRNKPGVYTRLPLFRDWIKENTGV
The series can be described thus: Inhibition of recombinant human N-terminal Met and 6-His-tagged matriptase (G596 to V855 residues) expressed in Escherichia coli using Boc-QAR-AMC as substrate incubated for 40 mins by FLINT assay.

Another series concerns the target Prothrombin (Homo sapiens, UniProt P00734). Put plainly: Inhibition of human recombinant C-terminal 10-His-tagged thrombin (M1 to E622 residues) expressed in mouse NS0 cells using BOC-VPR-AMC as substrate incubated for 40 mins by FLINT assay.
The target in another series is T6, Neutrophil elastase (Homo sapiens, UniProt P08246).
T6 sequence (P08246 whole entry): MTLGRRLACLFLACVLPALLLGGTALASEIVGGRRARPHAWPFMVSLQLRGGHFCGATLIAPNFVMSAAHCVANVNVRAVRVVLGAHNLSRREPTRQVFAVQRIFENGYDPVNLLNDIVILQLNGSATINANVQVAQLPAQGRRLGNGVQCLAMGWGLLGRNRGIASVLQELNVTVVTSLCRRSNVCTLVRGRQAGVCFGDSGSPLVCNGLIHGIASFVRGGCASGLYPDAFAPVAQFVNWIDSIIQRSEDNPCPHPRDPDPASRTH
Put plainly: Inhibition of human neutrophil elastase using MeOSuc-AAPV-AMC as substrate incubated for 40 mins by FLINT assay.

Series [6] concerns the target Urokinase-type plasminogen activator (Homo sapiens, UniProt P00749). The series can be described thus: Inhibition of recombinant human C-terminal 10-His-tagged urokinase (M1 to L431 residues) expressed in mouse NS0 cells using Z-GGR-AMC as substrate incubated for 40 mins by FLINT assay.
For series [7], the target named is T1, Kallikrein-5. The series can be described thus: Inhibition of human recombinant 6His-Q-FLAG-tagged KLK5 expressed in baculovirus infected Sf9 insect cells using (Tos-Gly-Pro-Arg)2[R110].2TFA as substrate measured at 30 secs interval for 5 mins using 1 x 10'10M enzyme by FLINT assay.
The species entered for series [8] is Homo sapiens. Put plainly: Selectivity ratio of IC50 for human C-terminal 6-His-tagged KLKB1 (G20 to A638 residues) expressed in mouse NS0 cells to IC50 for human recombinant 6His-Q-FLAG-tagged KLK5 expressed in baculovirus infected Sf9 insect cells.
The species entered for series [9] is Homo sapiens. Put plainly: Selectivity ratio of IC50 for human recombinant N-terminal His-tagged and enterokinase cleavage site-fused KLK1 (19 to 262 residues) expressed in baculovirus infected Sf9 insect cells to IC50 for human recombinant 6His-Q-FLAG-tagged KLK5 expressed in baculovirus infected Sf9 insect cells.

Regarding `N=C(N)c1ccc(CC2OB(O)c3ccc(F)cc32)cc1OCc1cccnc1` (racemic), the IC50 is 0.0158 µM at Kallikrein-5 [1]; greater than 10 µM at Kallikrein-1 [2]; 63.1 µM on Coagulation factor X; 0.794 µM on Plasma kallikrein; greater than 100 µM on Kallikrein-7; 12.6 µM on Kallikrein-8. In addition, the IC50 is 31.6 µM on Kallikrein-14; 39.8 µM in series [5]; 15.8 µM at Prothrombin; 100 µM against Neutrophil elastase; greater than 100 µM in series [6]; 0.01 µM on Kallikrein-5 [7]. The pKa in [3] stood at 4.66. Besides, on Kallikrein-1 [4], the inhibition is 10%. For the same compound, in the series filed under Homo sapiens [8], the Ratio IC50 is 10.
Turning to `N=C(N)c1ccc(NCC2Cc3ccccc3B(O)O2)cc1` (racemic), the IC50 is 1.58 µM at Kallikrein-5 [1] and greater than 10 µM on Kallikrein-1 [2]. Also, at Kallikrein-1 [4], the inhibition is 35%.
For `Cc1ccc2c(c1)C(Cc1ccc(C(=N)N)c(OCc3cccnc3)c1)OB2O` (racemic), the IC50 at Kallikrein-5 [1] is 0.02 µM; at Kallikrein-1 [2], greater than 10 µM; at Coagulation factor X, 31.6 µM; against Plasma kallikrein, 0.794 µM; at Kallikrein-7, greater than 100 µM; on Kallikrein-8 it was 10 µM. For the same compound, the IC50 on Kallikrein-14 was 25.1 µM; in [5] it was 25.1 µM; at Prothrombin it was 6.31 µM; at Neutrophil elastase it was 25.1 µM; in [6], greater than 100 µM; at Kallikrein-5 [7], 0.00794 µM. In addition, the pKa in series [3] was 4.73. The inhibition at Kallikrein-1 [4] was 10%. In the series filed under Homo sapiens [8], the Ratio IC50 turned out to be 10.
Regarding `N=C(N)c1ccc(C2Cc3ccccc3B(O)O2)cc1OCc1cccnc1` (racemic), the IC50 at Kallikrein-1 [2] was 31.6 µM; on Coagulation factor X, 7.94 µM; against Plasma kallikrein it was 0.1 µM; on Kallikrein-7, greater than 100 µM; at Kallikrein-8, 0.398 µM; on Kallikrein-14, 0.794 µM. For the same compound, the IC50 was 6.31 µM in [5]; 2.51 µM on Prothrombin; 5.01 µM at Neutrophil elastase; 50.1 µM in [6]; 0.00398 µM on Kallikrein-5 [7]. For the same compound, the pKa in series [3] worked out at 4.83. Further, the results for the Ratio IC50 in the series listed under Homo sapiens [9] and in the series listed under Homo sapiens [8] were greater than 100 and 10, respectively.
Take `N=C(N)c1ccc(C2Cc3ccccc3B(O)O2)cc1` (racemic): the IC50 on Kallikrein-5 [1] is 0.0794 µM; at Kallikrein-1 [2] it was 10 µM. Further, the Ratio IC50 in the series listed under Homo sapiens [9] fell in the range of 30 to 100.
In the case of `N=C(N)c1ccc(CC2OB(O)c3cc(C(F)(F)F)ccc32)cc1OCc1cccnc1` (racemic), the IC50 at Kallikrein-5 [1] is 0.0126 µM; on Kallikrein-1 [2], greater than 10 µM; at Coagulation factor X, 31.6 µM; at Plasma kallikrein it was 0.2 µM; on Kallikrein-7 it was greater than 100 µM; at Kallikrein-8 it was 2 µM. The IC50 at Kallikrein-14 was 12.6 µM; in series [5] it was 31.6 µM; at Prothrombin it was 20 µM; against Neutrophil elastase, greater than 100 µM; in [6] it was greater than 100 µM; on Kallikrein-5 [7], 0.00251 µM. The same compound yielded a pKa in [3] of 4.51. Moreover, the inhibition on Kallikrein-1 [4] turned out to be 24%. For the same compound, in the series filed under Homo sapiens [8], the Ratio IC50 amounted to 10.
Take `N=C(N)c1ccc(CC2OB(O)c3ccccc32)cc1` (racemic): the IC50 was 0.158 µM on Kallikrein-5 [1] and 5.01 µM on Kallikrein-1 [2]. Besides, the Ratio IC50 in the series filed under Homo sapiens [9] was 30 to 100.
`Cc1cccc2c1B(O)OC(c1ccc(C(=N)N)c(OCc3cccnc3)c1)C2` (racemic): the IC50 is 0.0251 µM at Kallikrein-5 [1]; greater than 10 µM on Kallikrein-1 [2]; 50.1 µM on Coagulation factor X; 0.0794 µM against Plasma kallikrein; greater than 100 µM on Kallikrein-7; 1.58 µM on Kallikrein-8. The IC50 at Kallikrein-14 was 0.398 µM; in [5], 1.26 µM; on Prothrombin, 3.16 µM; against Neutrophil elastase, 0.794 µM; in series [6], 5.01 µM; at Kallikrein-5 [7], 0.0251 µM. The inhibition on Kallikrein-1 [4] is 27%. In addition, in the series filed under Homo sapiens [8], the Ratio IC50 worked out at 10.
With `COc1ccc2c(c1)C(Cc1ccc(C(=N)N)c(OCc3cccnc3)c1)OB2O` (racemic), the IC50 on Kallikrein-5 [1] was 0.0398 µM; at Kallikrein-1 [2], greater than 10 µM; on Coagulation factor X it was 79.4 µM; at Plasma kallikrein, 1.26 µM; at Kallikrein-7 it was greater than 100 µM; on Kallikrein-8, 12.6 µM. The IC50 on Kallikrein-14 was 39.8 µM; in [5] it was 25.1 µM; at Prothrombin, 31.6 µM; against Neutrophil elastase, greater than 100 µM; in [6], greater than 100 µM; at Kallikrein-5 [7] it was 0.0251 µM. Also, the pKa in [3] came to 4.71. On Kallikrein-1 [4], the inhibition is 13%. In addition, the Ratio IC50 in the series filed under Homo sapiens [8] was 10.

These data come from ChEMBL document CHEMBL4396973, “Design and development of a series of borocycles as selective, covalent kallikrein 5 inhibitors” (Bioorg Med Chem Lett, 2019).
